Compound activity from PubChem BioAssay.
CHOP inh = blocks CHOP induction under ER stress; CHO-K1 CHOP-promoter luciferase, tunicamycin-induced, 15-18 h; inhibition, % at 10 µM; 220,000 tested, 3.8% active;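 active = compounds that reduced the stress-induced luciferase reporter signal by more than about 70% of percent inhibition, limit read from the data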;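 note: 0% = tunicamycin plus vehicle and 100% = wells without tunicamycin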
Jurkat NFkB inh = lowers PMA/ionomycin-induced NF-kB signal in Jurkat cells; PMA/ionomycin-induced NF-kB luciferase reporter, luminescence; inhibition, % at 4 µM; 330,000 tested, 0.53% active; in the data active = inhibition above about 50%
UPR CHOP act = apoptotic UPR (CHOP) activation; CHO-CHOP luciferase reporter, luminescence; percent of tunicamycin response over DMSO baseline; AID 449763; activation, % at 10 µM; 330,000 tested, 0.34% active;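 active = at 10 µM dose, activation of 40% or more, normalized to positive control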;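 note: 100% = tunicamycin at 10 µg/mL and 0% = DMSO alone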
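Material: CHO-CHOP cells, stable luciferase reporter of PERK-eIF2a-CHOP signalling; quantity: 500 reporter cells seeded per well; buffer or medium: F12 medium containing 10% fetal bovine serum; compound: one dose, 10 µM in 0.5% DMSO; incubation: 6 h compound treatment, 37 °C; measured by: Steady-Glo luciferase luminescence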
697 NFkB inh = inhibitors of the PMA/ionomycin-induced NF-kB reporter in 697 B cells | 697 B-cell NF-kB luciferase reporter, 16 h | inhibition, % at 4 µM | 330,000 tested, 0.33% active; in the data active = inhibition above about 35%
XBP1 UPR activ = adaptive UPR (XBP1) activation. CHO-XBP1 luciferase reporter, IRE1-XBP1 UPR activation, luminescence; percent of tunicamycin response, DMSO as zero. 330,000 tested, 0.33% active. activation, % at 20 µM. AID 463104;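 active = versus positive control, 20 µM dose yields 30% or more activation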;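 note: 100% = tunicamycin at 10 µg/mL and 0% = DMSO only wells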
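incubation = overnight seeding at 37 °C, 6 h compound treatment at 37 °C | assay system = CHO-XBP1 cells stably carrying IRE1-XBP1-driven luciferase reporter | input = 1000 cells per well | detection = luciferase luminescence | dosing = single point, 20 µM final compound, 1% DMSO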
Gli-Sufu block = Gli-Sufu pathway antagonism; Sufu-KO-LIGHT fibroblasts, Gli luciferase reporter luminescence; inhibition, % at 5 µM; 340,000 tested, 0.74% active;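 active = inhibition above about 55%, limit read from the data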;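 note: 0% = DMSO-treated cells and 100% = wells with medium but no cells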
CHOP confirm = confirmation of CHOP induction inhibitors; inhibition, % at 10 µM; shares compounds with CHOP inh; AID 504437; CHO-CHOP promoter luciferase reporter, tunicamycin-induced, luminescence; 2,100 tested, 45% active;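 active = mean of three repeat readings of reporter signal inhibition above a set limit, cut at about 70% in these data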;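 note: 0% = tunicamycin plus vehicle and 100% = wells lacking tunicamycin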
Jurkat NFkB conf = inhibitors of the PMA/ionomycin-induced NF-kB reporter in Jurkat cells, retest. inhibition, % at 4 µM. Jurkat NF-kB luciferase, 16 h. AID 435020. 2,700 tested, 27% active. shares compounds with Jurkat NFkB inh;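 active = inhibition reaching about 45% at 4 µM in either replicate, limit read from the data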;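 note: plate controls were PMA/ionomycin stimulated DMSO wells for no effect and unstimulated DMSO wells for full effect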
* marks the source's active call; other numbers are inactive results; · = not tested or not shown; ! = repeats disagree. Hits are enriched below; roughly 3.9% of the tested compounds scored in any of these assays.

SMILES	CHOP inh	Jurkat NFkB inh	UPR CHOP act	697 NFkB inh	XBP1 UPR activ	Gli-Sufu block	CHOP confirm	Jurkat NFkB conf
CN(C(=O)c1cccc(C(F)(F)F)c1)C1CCCc2ccccc21 (configuration not stated)	·	-5	1	-8	4	9	·	·
O=C(COC(=O)CC1CCCC1)Nc1ccc(Br)cc1F	·	7	-2	11	-1	0	·	·
COC(=O)c1ccccc1NC(=O)c1cc2ccccc2o1	·	-2	4	-59	3	-26	·	·
CCOC(=O)CN1C(=O)N(CC(=O)OCC)C(c2ccccc2)(c2ccccc2)C1=O	·	-2	2	-8	-5	13	·	·
Cc1cc(C)nc(CCNC(=O)c2cc(COc3c(C)cccc3C)on2)n1	·	10	4	11	-2	2	·	·
Cc1ccc(OCC(O)Cn2c3ccccc3c3ccccc32)cc1 (configuration not stated)	62	10	-1	-14	1	-3	·	·
Nc1ccc2c(c1)C(=O)C(=O)c1ccccc1-2	·	84*	-8	5	-8	19	140*	24
Clc1ccc2c(NCc3ccccc3)ccnc2c1	·	20	5	-12	-5	22	·	·
COc1ccc(C(=O)NNC(=O)c2ccccn2)cc1	104*	52*	-12	-61	-8	-54	124*	63*
C=C(C)COc1ccc(-c2n[nH]c(C)c2-c2ccc(Br)cc2)c(O)c1	·	50*	0	-19	14	-4	106*	26
CCOC(=O)c1ccc(N=Cc2nc(-c3ccccc3)oc2OC(C)=O)cc1	106*	-8	1	6	5	4	-19	·
Cn1cc(C(c2ccccc2OCC(=O)O)c2cn(C)c3ccccc23)c2ccccc21	·	13	-1	-4	-7	-7	·	·
O=[N+]([O-])c1ccc(-c2nc(C(Cl)Cl)c3ccccc3n2)cc1	105*	97*	-7	-102	-4	35	124*	42
Cc1nn(-c2ccccc2Cl)c(Cl)c1/C=N/Nc1nc2ccccc2s1	97*	67*	-6	-223	-3	86*	98*	86*
C=CS(=O)(=O)c1ccc(Oc2ccc(S(=O)(=O)C=C)cc2)cc1	·	78*	-7	3	-6	6	120*	91*
CCCCCCCCCCCCCCCC[n+]1cccc(C(=O)N(CC)CC)c1	108*	86*	0	-28	-1	72*!	115*	75*
O=C(/C=C/c1cccc([N+](=O)[O-])c1)n1cnc2ccccc21	107*	71*	-4	-43	-4	16	116*	40
CN(C)S(=O)(=O)c1cccc(C(=O)Nc2ccccc2)c1	-1	-23	1	3	6	-2	·	·
CC(=O)Nc1ccc(-c2sc(Nc3cccc4ccccc34)n[n+]2-c2ccccc2)cc1	·	-4	1	2	0	-5	·	·
COc1cc(NC(=O)Cn2c(C)cc3ccccc3c2=O)cc(OC)c1OC	97*	4	-3	7	-4	2	20	·
O=C(Nc1ccc(S(=O)(=O)N2CCOCC2)cc1)c1ccc(CN2CCc3ccccc3C2)cc1	101*	77*	5	30	-5	-11	89*	74*
CCOC(=O)C1=C(c2ccccc2)O/C(=C(/C#N)C(F)(F)F)S1	97*	75*	54*	-230	-2	·	113*	54*
CCOC(=O)/C=C/S(=O)(=O)c1ccc(NC(C)=O)cc1	·	53*	-12	20	-8	9	121*	38
COc1ccc(CCNC(=O)c2cc(COc3c(C)cccc3C)on2)c(OC)c1	·	-15	3	-49	-1	10	·	·
COCCNC(=O)c1cccc(S(=O)(=O)N2CC3(C)CC2CC(C)(C)C3)c1 (configuration not stated)	·	-28	0	-18	1	5	·	·
SMILES	CHOP inh	Jurkat NFkB inh	UPR CHOP act	697 NFkB inh	XBP1 UPR activ	Gli-Sufu block	CHOP confirm	Jurkat NFkB conf
COc1ccc(-c2cc3nc(C)c(CCC(=O)NCc4ccco4)c(C)n3n2)c(OC)c1	15	11	1	28	-1	0	·	·
CCOc1ccc(NC(=O)CN(C)C(=O)CSCc2ccc(C)cc2)cc1OCC	·	-7	2	-10	1	-8	·	·
CCCCCCCCCCCCCCCC[n+]1ccc(/C=N/O)cc1	103*	80*	24	9	8	73*	125*	54*
Cc1cccc(NC(=O)CSc2nnc(-c3ccncc3)n2CC2CCCO2)c1 (configuration not stated)	·	-12	0	1	0	37	·	·
C/C(=N\NC(=O)C1CC1)c1ccc(OC(F)F)cc1	·	-26	4	0	6	-6	·	·
Cc1c(Cl)cccc1NC(=S)NC1CC1	-19	-3	-1	4	-2	-2	·	·
O=C1C(=O)c2ccc(-c3ccccc3)cc2-c2ccccc21	109*	53*	-9	21	-7	-1	140*	24
CN(C)c1ccc(C(CN)c2c[nH]c3ccccc23)cc1 (configuration not stated)	-9	-8	2	-17	-6	2	·	·
COc1ccccc1C(=O)Nc1nc2cc3c(cc2s1)OCCO3	24	-160	2	-194	0	-112	·	-98
Cc1ccc2[nH]c3c(c2c1)CN(C(=O)CN1CCN(c2cccc(C)c2C)CC1)CC3	102*	-3	-1	-5	-5	7	112*	·
CCNC(=S)Nc1ccc(Oc2ccccc2)cc1	·	-12	3	-24	-1	-6	·	·
CC1=C(C)/C(=N\OS(=O)(=O)c2ccccc2)C=CC1=O	·	55*	-11	-69	-6	15	124*	18
CC1=C(C(=O)Nc2ccc(C)cc2C)C(c2cccc(Cl)c2)n2nc(C(=O)OC(C)C)nc2N1 (configuration not stated)	106*	-8	1	8	-4	3	118*	·
CC(C)(C)S(=O)N1Cc2cc(CO)cc(CCO)c2[C@@H]1CCO (some centres not stated)	·	·	·	·	·	-5	·	·
CS(=O)c1nc(-c2ccc(Br)cc2)cc(-c2ccccc2)c1C#N (configuration not stated)	·	93*	162*	-188	1	5	-14	91*
Oc1c(Cl)cc(Cl)cc1CNc1ccc(Br)cn1	104*	7	2	-38	2	-14	-2	·
O=C(CN1CCOCC1)Nc1ncc(Cc2ccccc2Cl)s1	-2	-4	0	-9	-3	-2	·	·
